FGF22 binding: binders of human FGF22 protein, primary screen, FGF22 synaptogenesis inhibitor project, biophysical, thermal shift, single point. Fibroblast growth factor 22 (Homo sapiens), Q9HCT0. recombinant FGF22 thermal shift, SYPRO orange fluorescence; percent of sucrose octasulfate shift, DMSO zero. activity (Tm shift, normalised), % at 9.99 µM. hit rate 1.5% among 340,000;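 active = mean Tm shift, scaled 0 neutral to 100 positive control, at about 1.3% or above, every replicate too, limit read from the data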
Target sequence (Q9HCT0 whole entry, looked up): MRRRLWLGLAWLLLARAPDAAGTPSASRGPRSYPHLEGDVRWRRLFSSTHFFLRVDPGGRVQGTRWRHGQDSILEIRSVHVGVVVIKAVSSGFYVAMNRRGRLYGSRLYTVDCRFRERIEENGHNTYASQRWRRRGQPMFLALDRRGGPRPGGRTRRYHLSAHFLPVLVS
EBNA-1 inhibitor: EBNA-1 DNA-binding inhibitors, primary screen, biochemical, fluorescence polarization; inhibition, % at 14.8 µM; hit rate 0.34% among 300,000; AID 1950, 2009; in the data active = inhibition above about 28%
GRIN3A LBD mod: binders of NR3A ligand-binding domain, primary screen, biophysical, differential scanning fluorimetry, uHTS; NR3A LBD differential scanning fluorimetry, Tm shift; 0% = protein alone, 100% = glycine-bound protein; AID 1259313, 2017; hit rate 2.5% among 340,000; Glutamate receptor ionotropic, NMDA 3A (GRIN3A) ligand-binding domain; Tm shift relative to glycine control, % at 25 µM;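 active = melting temperature shift of at least 10% of the positive control shift, at one fixed dose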
DNA FID counter: compounds displacing fluorescent DNA intercalator, primary screen, artefact control for HCV NS3 helicase inhibitor project, biochemical, FID fluorescence. DNA fluorescent intercalator displacement. inhibition, % at 7.9 µM. hit rate 0.17% among 290,000; in the data active = inhibition above about 37%;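 also: 0% = vehicle and 100% = reference compound; higher means more ethidium bromide displaced from hairpin DNA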
HCV NS3 hel inh: inhibitors of HCV NS3 helicase, primary screen, biochemical, Cy5 molecular beacon fluorescence. hit rate 0.56% among 290,000. Hepatitis C virus NS3 helicase. AID 1800, 2009. inhibition, % at 10.9 µM. NS3 helicase DNA unwinding;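 active = inhibition above the mean of all tested compounds plus 3 SD, set per campaign, cut at about 35% in these data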;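 also: 0% = DMSO wells and 100% = thioflavine S control wells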
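Control set: DMSO versus 110 µM thioflavine S; Material: NS3 helicase fragment of HCV; Measured by: Cy5 fluorescence at 0 and 60 min, beacon hairpin quenching; Read-out basis: percent inhibition from t60/t0 fluorescence ratio; Times: reaction time 60 min, 25 °C; Repeats: single replicate; Compound dosing: single dose, 10.9 µM nominal final, DMSO 0.8% final.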
ZTA counter: counter-screen for EBNA-1 inhibitors: inhibitors of Epstein-Barr virus ZTA | AID 2234 | hit rate 0.15% among 320,000 | ZTA-DNA binding, fluorescence polarization | inhibition, % at 11 µM | P03206; in the data active = inhibition above about 33%
Target sequence (P03206 whole entry, looked up): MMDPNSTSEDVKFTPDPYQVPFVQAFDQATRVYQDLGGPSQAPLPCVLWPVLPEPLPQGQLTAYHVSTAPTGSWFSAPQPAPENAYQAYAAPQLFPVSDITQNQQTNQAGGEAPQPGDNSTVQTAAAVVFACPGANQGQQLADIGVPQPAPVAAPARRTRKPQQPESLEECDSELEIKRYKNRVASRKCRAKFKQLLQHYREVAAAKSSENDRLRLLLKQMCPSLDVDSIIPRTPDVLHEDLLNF
Active calls of the source: *; . = not tested or not shown. The list is not random: actives were taken first. Their share in the collection is about 3.6%.

SMILES	FGF22 binding	EBNA-1 inhibitor	GRIN3A LBD mod	DNA FID counter	HCV NS3 hel inh	ZTA counter
CC(=O)c1ccc(NC(=O)COC(=O)c2c3c(nc4ccccc24)/C(=C\c2cccs2)CCC3)cc1	0.1	43.5*	4.1	-5.7	6.5	17.7
Cc1ccc(C(=O)C(NC(=O)c2ccco2)N2CCOCC2)cc1 (stereo not given)	.	0.0	10.6*	-2.0	4.6	-11.9
CN(C)C(=O)C[C@H]1C=C[C@@H](NC(=O)C2CC2)[C@@H](CO)O1	-0.1	.	.	.	.	.
Cc1noc(C)c1C(=O)OCC(=O)Nc1cccc(S(N)(=O)=O)c1	43.4*	0.7	-1.8	-2.0	1.1	6.2
CCC1CCCCN1CCCNS(=O)(=O)c1ccc2c(c1)oc(=O)n2C (stereo not given)	-0.1	-5.1	-0.7	10.9	15.6	-12.7
Oc1ccccc1-c1nc(/C=C/c2ccccc2)nn1-c1ccccc1	-0.3	-1.4	-5.2	-7.2	0.6	-3.3
COc1ccc2c3c([nH]c2c1)[C@@H](CO)N(Cc1ccccc1F)CC31CCN(C(=O)C2CC2)CC1	-0.1	.	.	.	.	.
CC(=O)Nc1cccc(NC(=O)c2cccc(Cl)c2)c1	0.4	.	.	.	.	.
O=C(Nc1ccc(Br)c(C(F)(F)F)c1)c1ccc(C(F)(F)F)cc1	-0.1	-3.1	23.9*	3.6	1.9	11.7
C[C@H]1CCCCO[C@H](CN(C)C(=O)C2CCCCC2)[C@@H](C)CN([C@@H](C)CO)C(=O)c2cc(NS(=O)(=O)c3ccc(Cl)cc3)ccc2O1	0.0	.	.	.	.	.
CCOC(=O)c1cnc(-c2ccccc2)nc1N1CC(C)OC(C)C1 (stereo not given)	43.3*	-7.1	-2.1	-24.3	2.3	12.8
OCCN1CCN(CC(O)COCc2ccc3c(c2)OCO3)CC1 (stereo not given)	.	-0.8	10.7*	3.2	-0.5	-2.4
CCCc1ccc(OCC(=O)Nc2cc(S(=O)(=O)CC)ccc2O)cc1	44.2*	-9.1	-6.1	-33.0	19.5	-1.1
COc1ccccc1-c1ccc(Nc2cccc(C(C)=O)c2)nn1	0.1	5.3	11.1*	-5.1	-6.1	-8.5
CCOc1ccccc1N1CCN(C(=O)c2ccc3c(c2)OCO3)CC1	-0.1	13.7	10.2*	-36.8	-2.8	15.4
CCOC(=O)c1sc(NC(C)=O)cc1C	0.1	3.9	-1.2	4.9	-1.6	-1.2
C[C@H]1CN([C@@H](C)CO)C(=O)c2cccc(NC(=O)Nc3ccc(C(F)(F)F)cc3)c2O[C@@H]1CN(C)Cc1ccc(C(=O)Nc2ccccc2N)cc1	-0.4	.	.	.	.	.
CN1C(=O)c2cc(NC(=O)C3CCCC3)ccc2OC[C@@H]2O[C@@H](CC(=O)O)CC[C@H]21	0.0	.	.	.	.	.
CCC(=O)c1c[nH]c(C(=O)N2CCN(c3ccccc3)CC2)c1	42.9*	2.7	-1.0	-14.6	4.5	-3.3
O=C1c2cccc3cccc(c23)C(=O)N1OS(=O)(=O)c1ccc(Cl)cc1	0.5	7.5	-4.0	-0.2	-1.0	-4.1
Cc1ccc(O)c(NC(=S)NC(=O)/C=C/c2ccco2)c1	43.0*	-0.7	-9.9	-4.4	-6.5	10.2
CNC[C@@H]1OCCCC[C@@H](C)Oc2ccc(NS(=O)(=O)c3c(C)noc3C)cc2C(=O)N([C@@H](C)CO)C[C@H]1C	-0.3	.	.	.	.	.
CCC(C)c1ccc(C2C3=C(Nc4nc(N)[nH]c(=O)c42)c2ccccc2C3=O)cc1 (stereo not given)	0.1	-0.4	3.4	95.9*	-53.3	3.7
CCn1c(SCC(=O)N2CCCC2)nc2ccccc21	43.8*	-11.2	-1.9	-15.5	1.6	-15.5
Cc1ccc(-c2csc(NC(=S)NC(=O)/C=C/c3ccco3)n2)cc1	.	-2.4	17.4*	-2.5	18.2	-5.1
SMILES	FGF22 binding	EBNA-1 inhibitor	GRIN3A LBD mod	DNA FID counter	HCV NS3 hel inh	ZTA counter
CCC(=O)Nc1ccc2c(c1)C(=O)N(C)C[C@H](OC)[C@@H](C)CN(C(=O)c1ccncc1)[C@@H](C)CO2	0.0	.	.	.	.	.
O=C(Nc1ccc(F)cc1)N1C[C@@H]2[C@H](c3ccccc31)[C@H](CO)N2Cc1cocn1	-1.1	.	.	.	.	.
COc1ccc(NC(=O)c2ccc(NC(=O)c3cccs3)cc2)cc1	0.1	3.9	25.6*	-4.4	16.6	-12.7
CN(C)c1ccc(C(CN)c2c[nH]c3ccccc23)cc1 (stereo not given)	42.1	3.4	-0.6	0.9	6.5	-9.6
CCN(CC)c1ccc(NC(=O)/C=C\c2ccccc2Cl)cc1	.	6.4	26.0*	31.1	-14.8	-2.4
CO[C@H]1CN(C)C(=O)c2cc(NC(=O)Nc3cccc(Cl)c3)ccc2OC[C@@H](C)NC[C@@H]1C	-0.3	.	.	.	.	.
COc1ccc(/C=N/Nc2ccc([N+](=O)[O-])cc2)cc1Cn1cc([N+](=O)[O-])cn1	.	-7.0	7.4	7.7	10.9	-3.3
COc1ccc(C(=O)COC(=O)CNC(=O)c2ccc(OC)cc2)cc1	41.8	-3.6	11.4*	-3.6	6.3	9.1
COc1ccc2c3c(n(C)c2c1)[C@@H](CO)N(C(=O)c1ccncc1)CC31CCN(S(C)(=O)=O)CC1	-0.1	.	.	.	.	.
Cc1cccc(NC(=O)COn2nnc3ccc(S(C)(=O)=O)cc32)c1	43.0*	-3.3	0.1	4.4	0.2	3.0
N#Cc1ccc(OCCOCCNC2CCCC2)cc1	43.9*	2.4	1.7	6.0	6.3	6.2
O=C1/C(=C/c2ccc(O)c(O)c2)Oc2cc(O)ccc21	1.1	-1.8	15.1*	.	.	0.0
CC(CCc1ccccc1)NC(=O)COc1ccc(S(=O)(=O)N2CCOCC2)cc1[N+](=O)[O-] (stereo not given)	-0.3	-8.6	12.7*	-3.2	-14.7	4.9
O=C(CCCN1C(=O)/C(=C/c2cccs2)SC1=S)Nc1ccccc1O	0.0	3.6	10.4*	0.6	6.2	-14.1
COc1ccccc1/C=C/C(=O)Oc1cccc2cccnc12	43.0*	-7.0	-1.4	-9.2	-17.7	-24.4
O=[N+]([O-])c1cccc(-c2cc3ccccc3[nH]2)c1	0.0	6.9	33.6*	10.8	-4.2	16.1
CO[C@H]1CN(C)C(=O)c2cc(NC(C)=O)ccc2OC[C@H](C)N(S(=O)(=O)c2cn(C)cn2)C[C@H]1C	-0.2	.	.	.	.	.
CCN1/C(=c2/s/c(=C3/C(=O)N(c4ccccc4)N=C3C)n(CC)c2=O)C=Cc2ccccc21	-0.1	-10.8	0.2	.	.	-8.2
COc1ccc(Nc2nc(N3CCN(C)CC3)nc3ccccc23)c(OC)c1	42.6	-7.7	-2.3	46.4*	17.0	-9.7
COc1ccc(NC(=O)Nc2ccc3c(c2)C(=O)N([C@@H](C)CO)C[C@@H](C)[C@@H](CN(C)C(=O)Nc2ccc(C(F)(F)F)cc2)O3)cc1	0.0	.	.	.	.	.
COc1ccc(CCNC(=O)[C@@]2(Cc3ccccc3I)c3ccccc3C(=O)N(Cc3ccccc3OC)[C@H]2c2ccc(CO)cc2)cc1	-0.2	.	.	.	.	.
CCNc1nc(SCC(=O)Nc2ccc(Cl)c(Cl)c2)nc(N(C)C)n1	44.8*	1.0	10.5*	-0.8	-0.8	-5.7
C[C@@H]1CN([C@@H](C)CO)C(=O)c2cc(NC(=O)Nc3cccc4ccccc34)ccc2O[C@@H](C)CCCCO[C@H]1CN(C)Cc1ccc2c(c1)OCO2	-0.6	.	.	.	.	.
CC(=O)NC(=S)Nc1cccc2c(C)cc(C)nc12	0.1	6.0	1.1	0.9	4.2	1.6

Compound activity (PubChem)
